Sampled rows, rich in hits. Any-hit rate of the full collection: about 1.8%.
Beta2AR agonist = beta2AR agonists driving receptor internalization, primary screen, cell-based, FAP fluorogen, flow cytometry. Beta-2 adrenergic receptor (Homo sapiens), P07550. response, % (concentration not given with the values). actives 0.43% (n = 340,000). AID 504454, 2011. Am2.2-beta2AR cells;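 active means response above a set limit, near 3 SD of response in nonfluorescent compounds, cut at about 42% in these data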
EBI2 block = EBI2 receptor antagonists, beta-arrestin recruitment, primary screen, cell-based, luminescence, 7a,25-OHC stimulation, uHTS | 7a,25-OHC stimulated | actives 0.81% (n = 360,000) | AID 651636, 2012 | G-protein coupled receptor 183 (Homo sapiens), P32249 | inhibition, % at 5 µM; in the data active means inhibition above about 38%;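 further: enzyme fragment complementation signal reports receptor beta-arrestin coupling in cells; 0% = agonist plus DMSO wells and 100% = wells without agonist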
Target sequence (P32249 whole entry, looked up, the tested form may be a part): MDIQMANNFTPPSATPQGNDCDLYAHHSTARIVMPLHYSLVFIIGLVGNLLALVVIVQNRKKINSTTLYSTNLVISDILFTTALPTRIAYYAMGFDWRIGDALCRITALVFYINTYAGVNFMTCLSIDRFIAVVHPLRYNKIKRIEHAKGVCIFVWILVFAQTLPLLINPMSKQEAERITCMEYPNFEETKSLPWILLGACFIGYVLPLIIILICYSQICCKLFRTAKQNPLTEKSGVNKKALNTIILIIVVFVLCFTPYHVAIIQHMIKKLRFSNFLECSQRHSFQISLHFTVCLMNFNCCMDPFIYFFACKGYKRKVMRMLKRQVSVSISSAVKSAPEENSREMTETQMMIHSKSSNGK
APJ agonist = agonists of human apelin receptor APJ, primary screen, CHO-K1 cells, PathHunter beta-arrestin, luminescence; AID 2520, 2010; 0% DMSO wells, 100% apelin; activation, % at 20 µM; actives 0.11% (n = 330,000);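 active means activation more than six SD over the plate average, tested at 20 µM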;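 further: 0% = DMSO alone and 100% = apelin-13 at 10 nM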
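Assay system: CHO-K1 APJ beta-arrestin complementation cell line / Compound: single test compound dose, 20 µM final, 1% DMSO / Times: overnight seeding, 90 min compound at 25 °C, 1 h detection / Technique: beta-gal luminescence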
APJ antagonist = antagonists of human apelin receptor APJ, primary screen, CHO-K1 cells, beta-arrestin complementation, luminescence; inhibition, % at 20 µM; actives 0.32% (n = 330,000); P35414;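 active means inhibition above about 40% at 20 µM, limit read from the data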;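 further: cells challenged with 10 nM apelin-13 agonist together with compound; plate controls were apelin-13 plus DMSO wells for no effect and DMSO wells lacking apelin-13 for full effect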
CCR6 antagonist = CCR6 receptor antagonists, primary screen, cell-based, CHO-K1, luminescence, beta-arrestin, uHTS; C-C chemokine receptor type 6 (Homo sapiens), P51684; CHO-K1 CCR6 PathHunter beta-arrestin, CCL20-stimulated; inhibition, % at 20 µM; actives 0.49% (n = 340,000); AID 493098, 2011;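 active means compounds whose inhibition of the agonist-driven luminescence signal at 20 µM reaches about 50%, limit read from the data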;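 further: cells stimulated with CCL20 at 14 nM final; plate controls were DMSO with CCL20 for no effect and DMSO without agonist for full effect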
CXCR6 inh = CXCR6 receptor inhibitors, primary screen, cell-based, beta-arrestin, luminescence, CHO-K1 PathHunter, 1536-well; C-X-C chemokine receptor type 6 (Homo sapiens), O00574; inhibition, % at 20 µM; actives 0.36% (n = 360,000); in the data active means inhibition above about 34%, passing the limit was not always enough;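 further: antagonist mode with CXCL16 agonist at 10 nM final; 0% = 10 nM CXCL16 with DMSO and 100% = unstimulated wells without agonist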
Target sequence (O00574 whole entry, looked up): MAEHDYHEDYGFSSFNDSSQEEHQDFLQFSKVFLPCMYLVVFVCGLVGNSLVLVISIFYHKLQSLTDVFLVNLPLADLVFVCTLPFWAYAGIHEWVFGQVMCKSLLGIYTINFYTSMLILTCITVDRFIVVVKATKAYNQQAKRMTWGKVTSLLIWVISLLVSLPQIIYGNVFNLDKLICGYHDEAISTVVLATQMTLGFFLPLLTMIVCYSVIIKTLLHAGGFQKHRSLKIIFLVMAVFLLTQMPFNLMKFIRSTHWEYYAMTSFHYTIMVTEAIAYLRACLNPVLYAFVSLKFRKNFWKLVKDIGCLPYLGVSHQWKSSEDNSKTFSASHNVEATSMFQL
EBI2 antag conf = EBI2 antagonist hit retest, beta-arrestin, confirmation, cell-based, single concentration, luminescence, 7a,25-OHC stimulation; AID 651997, 2013; shares compounds with EBI2 block; actives 29% (n = 2,400); 7a,25-OHC antagonism; inhibition, % at 5 µM;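 active means inhibition of at least 50%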
EBI2 agonist = EBI2 agonist activity of antagonist hits, confirmation, counter-screen for EBI2 antagonist project, cell-based, single concentration, agonist mode, luminescence | activation, % at 5 µM | AID 652000, 2013 | shares compounds with EBI2 block | EBI2-expressing cells, 60 min; 0% vehicle, 100% 7α,25-dihydroxycholesterol control | 2,400 tested, under 10 active;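 active means activation of at least 50%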
bGal cs = E. coli beta-galactosidase enzyme inhibition, confirmation, counter-screen for EBI2 antagonist project, biochemical, luminescence, single concentration; shares compounds with EBI2 block; purified beta-galactosidase, luminescent Galacton Star, 15 min; inhibition, % at 5 µM; actives 1% (n = 2,400);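 active means replicate-average signal at least 3 plate SD below neutral wells, shown as high inhibition, flagging enzyme-inhibiting false positives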;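 further: 0% = DMSO wells with enzyme and 100% = wells lacking enzyme; higher means stronger loss of beta-gal luminescence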
The depositor's hits bear a star; . = not tested or not shown.

SMILES | Beta2AR agonist | EBI2 block | APJ agonist | APJ antagonist | CCR6 antagonist | CXCR6 inh | EBI2 antag conf | EBI2 agonist | bGal cs
Cc1cc2nc(-c3ccc(SCc4ccccc4C#N)nc3)[nH]c2cc1C | 17 | 50* | 4 | -18 | 8 | 6 | 37 | -1 | 9
COc1ccccc1N1CCN(C(=O)c2cc3cc(C)ccc3[nH]2)CC1 | 4 | 94* | -4 | 13 | 6 | -6 | 80* | 1 | 3
COc1cccc(/C=C/C(=O)c2ccc(NS(=O)(=O)c3ccc(C)cc3)cc2)c1 | 15 | 62* | -3 | 16 | 23 | 16 | 45 | 0 | 6
CC(=C/c1ccco1)/C=N/NC(=O)CSc1nnc(SCc2ccc(C)cc2)s1 | -1 | 59* | 0 | -33 | -15 | 8 | 20 | -1 | -9
CCc1ccc(OCC(=O)N2CCN(c3ccccn3)CC2)c(Br)c1 | -20 | 25 | -1 | -5 | 2 | 6 | . | . | .
COc1ccc(-c2nc3cc(C)c(Br)c(C)n3c2Cc2ccccc2C(F)(F)F)cc1OC | . | 41* | . | . | . | 1 | 39 | 0 | -15
CN(CCCC(=O)N1CCN(c2ncccn2)CC1)S(=O)(=O)c1ccc(F)cc1 | -3 | 0 | -1 | 8 | -11 | 3 | . | . | .
O=C(Nc1ccccc1)c1cc([N+](=O)[O-])ccc1NCc1cccnc1 | -24 | 9 | -3 | 2 | 15 | 9 | . | . | .
COc1ccc2cc(/C=C3\SC(=S)NC3=O)c(N3CCOCC3)nc2c1 | 19 | -1 | 1 | 26 | 29 | 11 | . | . | .
O=c1[nH]c(=S)[nH]c2c1C(c1cccc(C(F)(F)F)c1)OC(CCc1ccccc1)C2 (centres undefined) | . | -9 | . | . | . | -5 | . | . | .
O=c1[nH]c(C2CCN(S(=O)(=O)/C=C/c3ccccc3)CC2)nc2c1nnn2Cc1ccc(F)cc1 | -7 | 48* | -2 | 9 | 5 | -3 | 33 | 0 | 7
O=C(CN1CCN(Cc2ccccc2)CC1)N/N=C/c1ccc(Br)s1 | 2 | 44* | -1 | -7 | 1 | -4 | 33 | 2 | 2
O=C(CSc1ccc(Cl)cc1)N1CCN(c2c(Cl)cccc2[N+](=O)[O-])CC1 | 8 | 94* | -3 | 12 | -5 | 17 | 86* | 1 | 4
O=C(CCn1cnc2ccccc21)N/N=C/C=C/c1ccccc1 | -4 | 46* | 1 | 6 | 8 | -4 | 52* | 1 | 5
CC(=O)Nc1ccc(S(=O)(=O)N2CCC(C(=O)c3ccc(F)cc3)CC2)cc1 | -12 | 16 | 4 | 1 | 12 | -17 | . | . | .
C#CCOCCOCCOCCNc1nc(N2CCN(C(=O)[C@H](CCC(=O)O)n3cc([C@@H](N)[C@H](C)CC)nn3)CC2)nc(N2CCN(C(=O)[C@H](CCCCN)n3cc([C@@H](N)CC(N)=O)nn3)CC2)n1 | -1 | -3 | -1 | 4 | 6 | -4 | . | . | .
COc1ccc(C(=O)C2CCN(C(=O)Nc3ccc(C)cc3)CC2)cc1 | 5 | 49* | -3 | 5 | -5 | -8 | 15 | 1 | 3
O=[N+]([O-])c1cc([N+](=O)[O-])c2nonc2c1Nc1ccccc1O | 3 | 13 | -3 | 2 | 36 | 14 | . | . | .
CC(C)c1ccc(C2CC(c3ccc(Br)cc3)=NN2C(N)=S)cc1 (centres undefined) | -3 | 72* | 0 | 4 | 25 | 17 | 60* | -2 | -11
O=C(/C=C/c1ccc(Cl)c(Cl)c1)N1CCOCC1 | 0 | 57* | 4 | 22 | 2 | -2 | 55* | -1 | -20
O=C(c1ccccc1F)N1CCN(Cc2nc3sc4c(c3c(=O)[nH]2)CCCC4)CC1 | -11 | 5 | -2 | 24 | 0 | 4 | . | . | .
C=CCN1C(=O)/C(=C2/Sc3ccccc3N2CC)SC1=S | 12 | -8 | -3 | 15 | 0 | -12 | . | . | .
O=C(/C=C/[C@H]1O[C@@H](n2ccc(=O)[nH]c2=O)[C@H](O)[C@@H]1O)NCc1cccnc1 | . | -2 | . | . | . | -4 | . | . | .
COc1cc(/C=C2\C(=N)N3N=C(S(C)(=O)=O)SC3=NC2=O)ccc1OC(=O)c1ccco1 | -1 | -1 | -9 | 10 | 17 | 9 | . | . | .
Cc1cc(Cl)c2oc(C(=O)N3CCN(C(=O)c4ccco4)CC3)c(C)c2c1 | -4 | 44* | 3 | -42 | 8 | 1 | 20 | -2 | -7
SMILES | Beta2AR agonist | EBI2 block | APJ agonist | APJ antagonist | CCR6 antagonist | CXCR6 inh | EBI2 antag conf | EBI2 agonist | bGal cs
CC(NC(=O)CN1C(=O)NC2(CCCCC2)C1=O)c1ccc(S(N)(=O)=O)cc1 (centres undefined) | -6 | -16 | . | . | 14 | -6 | . | . | .
O=C(NCCCCc1ccccc1)C1CC(c2ccc(C(F)(F)F)cc2)=NO1 (centres undefined) | -5 | 5 | -5 | 18 | 3 | -8 | . | . | .
O=C1C=C(c2ccc3ncccc3c2)C[C@@H](c2ccc(Cl)cc2)C1 | 7 | 87* | -6 | -1 | 20 | 10 | 75* | -1 | -8
CC1(C(=O)NCC2CCCCC2)CCN1CCc1ccccc1 (centres undefined) | . | 5 | . | . | . | 1 | . | . | .
CCN1CCN(CCc2nc3cc(NC(=O)COc4ccccc4)ccc3n2C)CC1 | -12 | -1 | -3 | -4 | -8 | 0 | . | . | .
COc1cc2ccccc2cc1C(=O)N1CCN(C(C)=O)CC1 | 1 | 66* | -4 | 9 | 5 | 5 | 52* | 0 | -13
CC(=O)Nc1ccc(S(=O)(=O)N(C)c2ccccc2)cc1 | 1 | -6 | -5 | 5 | 15 | -5 | . | . | .
CCOC(=O)c1c(Nc2ccccc2)sc(/C=C2\C=Nc3ccccc32)c1O | 0 | 53* | -2 | 10 | -6 | 6 | 41 | -1 | 7
COc1ccc(OCC(=O)N2CCN(C(=O)Cc3ccccc3)CC2)cc1 | 3 | 76* | -2 | 5 | 9 | 1 | 49 | 1 | 5
FC(F)(F)c1ccccc1/C=N/n1c(COc2ccccc2)n[nH]c1=S | 9 | 0 | -4 | 15 | 22 | 6 | . | . | .
CCOC(=O)CN(C(=O)CSc1nnc(CNc2ccc(F)cc2)n1C)c1ccccc1 | -5 | 15 | -7 | -16 | 8 | -3 | . | . | .

Source: PubChem BioAssay
